Test [1] concerns the target Cyclin-dependent kinase 1 (Homo sapiens, UniProt P06493). Briefly: Inhibition of CDK1 in presence of 100 uM ATP.
For test [2], the target named is Cyclin-dependent kinase 2 (Homo sapiens, UniProt P24941). Briefly: Inhibition of CDK2 in presence of 100 uM ATP.
The subject of another test is EJ. Briefly: Cytotoxicity against human EJ cells after 48 hrs. It is filed as functional. The method in brief: (§1)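 Exponentially growing cells exposed to test compounds at various concentrations for 48 h, then cell numbers counted; GI50 taken as the concentration giving 50% growth inhibition. Values are means of three experiments.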
The next test concerns A549. Briefly: Cytotoxicity against human A549 cells after 48 hrs. The format is functional. Conditions: A549, 48 h. The gist of the method:
as §1

The next test has as its system HCT-116. Briefly: Cytotoxicity against human HCT116 cells after 48 hrs. The format is functional. To be noted: HCT-116, 48 h. The method in brief: as §1

Some results are limits rather than exact numbers.

Chain of Cyclin-dependent kinase 1 (P06493 whole entry): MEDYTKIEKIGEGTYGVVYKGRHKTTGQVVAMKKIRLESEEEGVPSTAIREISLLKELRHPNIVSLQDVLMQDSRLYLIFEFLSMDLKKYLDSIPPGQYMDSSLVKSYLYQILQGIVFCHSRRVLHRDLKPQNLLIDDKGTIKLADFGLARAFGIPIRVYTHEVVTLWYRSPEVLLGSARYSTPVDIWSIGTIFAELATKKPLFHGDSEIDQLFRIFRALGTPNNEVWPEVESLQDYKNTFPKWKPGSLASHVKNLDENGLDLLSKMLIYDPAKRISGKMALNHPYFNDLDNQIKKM

Broadly, the IC50 is the concentration that inhibits the measured activity by half. In the case of `Nc1nccc(-c2cc(N3CCS(=O)(=O)CC3)ccc2O)n1`, the IC50 came to 7500 nM in test [1] and 3980 nM in test [2].
One may read the GI50 as the concentration at which growth is held to half of that of the control. High values mean lower sensitivity of the cells, low ones greater sensitivity of the cells. On to `CCc1cc(-c2cc(N3C[C@H](O)[C@@H](O)C3)ccc2O)nc(N)n1`, for which the IC50 in test [1] stood at 31 nM; in test [2] it was 50 nM. For the same compound, the figures for the GI50 in the test with EJ, in the test with A549 and in the test with HCT-116 were 1500 nM, 3000 nM and 1000 nM, respectively.
Take `Nc1nccc(-c2cc(N3CCC(O)C3)ccc2O)n1` (stereo not drawn): the figures for the IC50 in test [1] and in test [2] were 2990 nM and 2110 nM, respectively.
On to `Nc1nc(-c2cc(N3C[C@H](O)[C@@H](O)C3)ccc2O)cc(C2CCCCCC2)n1`, for which the IC50 was found to be 31 nM in test [1] and 90 nM in test [2]. For the same compound, the GI50 with EJ is 700 nM; in the test with A549 it was 600 nM; in the test with HCT-116, 300 nM.
Take `Nc1nc(-c2cc(N3C[C@H](O)[C@@H](O)C3)ccc2O)cc(C2CC2)n1`: the IC50 in test [1] and in test [2] was over 10000 nM in each case.
`CC(C)c1cc(-c2cc(N3C[C@H](O)[C@@H](O)C3)ccc2O)nc(N)n1`: the IC50 in test [1] is 94 nM. In addition, the GI50 with EJ is 1500 nM; with A549, 1800 nM; in the test with HCT-116, 900 nM.
As to `CN(C)c1cc(-c2cc(N3C[C@H](O)[C@@H](O)C3)ccc2O)nc(N)n1`, the IC50 came out at 280 nM in test [1] and 250 nM in test [2]. The compound further displayed a GI50 in the test on HCT-116 of over 10000 nM.
For `CCCCCCc1cc(-c2cc(N3C[C@H](O)[C@@H](O)C3)ccc2O)nc(N)n1`, the IC50 in test [1] is 260 nM; in test [2], 450 nM. Further, the GI50 in the test on EJ came out at 800 nM; in the test with A549, 700 nM; in the test with HCT-116 it was 500 nM.
`Nc1nc(-c2cc(N3C[C@H](O)[C@@H](O)C3)ccc2O)cc(C2CCNCC2)n1`: the figures for the IC50 in test [1] and in test [2] were 340 nM and 200 nM, respectively. Moreover, the GI50 in the test on HCT-116 was over 10000 nM.
Consider `Nc1nc(NC2CCCC2)cc(-c2cc(N3C[C@H](O)[C@@H](O)C3)ccc2O)n1`, for which the results for the IC50 in test [1] and in test [2] were 19 nM and 15 nM, respectively. The figures for the GI50 with EJ, in the test with A549 and with HCT-116 were 4500 nM, 7000 nM and 3000 nM, respectively.
The matching figures for `Nc1nc(-c2cc(N3C[C@H](O)[C@@H](O)C3)ccc2O)cc(C2CCCCC2)n1`: 45 nM, 52 nM, 1200 nM, 1200 nM and 800 nM.
In the case of `Nc1nc(-c2cc(N3C[C@H](O)[C@@H](O)C3)ccc2O)cc(N2CCOCC2)n1`, the IC50 was determined as 1000 nM in test [1] and 940 nM in test [2]. The compound also had a concentration for 50% growth inhibition (GI50) in the test on HCT-116 of over 10000 nM.
As for `Nc1nccc(-c2cc(N3CCC(O)CC3)ccc2O)n1`, the figures for the IC50 in test [1] and in test [2] were 10000 nM and 3760 nM, respectively.
In the case of `Nc1nc(-c2cc(N3C[C@H](O)[C@@H](O)C3)ccc2O)cc(C2CCCNC2)n1` (stereo partly drawn), the values for the IC50 in test [1] and in test [2] were 220 nM and 360 nM, respectively. Moreover, the GI50 in the test on EJ, in the test on A549 and in the test on HCT-116 was over 10000 nM in each case.
As to `Nc1nccc(-c2cc(N3CCC(=O)CC3)ccc2O)n1`, the IC50 in test [1] and in test [2] was over 10000 nM in each case.
With `CN1CCN(c2cc(-c3cc(N4C[C@H](O)[C@@H](O)C4)ccc3O)nc(N)n2)CC1`, the IC50 in test [1] was found to be 420 nM; in test [2], 300 nM. In the test on HCT-116, this compound came in with a GI50 of over 10000 nM.
With `Nc1nc(-c2cc(N3C[C@H](O)[C@@H](O)C3)ccc2O)cc(C2CCCC2)n1`, the IC50 in test [1] amounted to 23 nM; in test [2], 42 nM. In addition, the figures for the GI50 in the test with EJ, in the test on A549 and in the test on HCT-116 were 900 nM, 2000 nM and 400 nM, respectively.
Take `Nc1nc(NCCN2CCOCC2)cc(-c2cc(N3C[C@H](O)[C@@H](O)C3)ccc2O)n1`: the IC50 in test [1] worked out at 790 nM; in test [2], 450 nM. In the test with HCT-116, the GI50 is over 10000 nM.
Turning to `Nc1nc(NC2CCCCC2)cc(-c2cc(N3C[C@H](O)[C@@H](O)C3)ccc2O)n1`, the results for the IC50 in test [1] and in test [2] were 20 nM and 60 nM, respectively. In addition, the GI50 worked out at 2000 nM in the test with EJ, 1500 nM with A549 and 900 nM with HCT-116.
With `Cc1cc(-c2cc(N3C[C@H](O)[C@@H](O)C3)ccc2O)nc(N)n1`, the IC50 in test [1] was 20 nM; in test [2], 42 nM. Besides, the GI50 is 900 nM with EJ, 2000 nM in the test on A549 and 400 nM with HCT-116.
On to `Nc1nccc(-c2cc(N3CCCCC3)ccc2O)n1`, for which the IC50 in test [1] and in test [2] was over 10000 nM in each case.
Regarding `Nc1nccc(-c2cc(N3C[C@H](O)[C@@H](O)C3)ccc2O)n1`, the IC50 in test [1] came out at 15 nM; in test [2], 21 nM. The GI50 in the test with EJ amounted to 4000 nM; in the test with A549, 5500 nM; with HCT-116 it was 2500 nM.
With `Nc1nccc(-c2cc(N3CCOCC3)ccc2O)n1`, the results for the IC50 in test [1] and in test [2] were 2240 nM and 790 nM, respectively.
